The source of these data is ChEMBL document CHEMBL3808369, “Identification of Cyproheptadine as an Inhibitor of SET Domain Containing Lysine Methyltransferase 7/9 (Set7/9) That Regulates Estrogen-Dependent Transcription” (J Med Chem, 2016).

Data set [1] deals with T1, N-lysine methyltransferase KMT5A (Homo sapiens) (UniProt Q9NQR1).
T1 sequence (whole entry): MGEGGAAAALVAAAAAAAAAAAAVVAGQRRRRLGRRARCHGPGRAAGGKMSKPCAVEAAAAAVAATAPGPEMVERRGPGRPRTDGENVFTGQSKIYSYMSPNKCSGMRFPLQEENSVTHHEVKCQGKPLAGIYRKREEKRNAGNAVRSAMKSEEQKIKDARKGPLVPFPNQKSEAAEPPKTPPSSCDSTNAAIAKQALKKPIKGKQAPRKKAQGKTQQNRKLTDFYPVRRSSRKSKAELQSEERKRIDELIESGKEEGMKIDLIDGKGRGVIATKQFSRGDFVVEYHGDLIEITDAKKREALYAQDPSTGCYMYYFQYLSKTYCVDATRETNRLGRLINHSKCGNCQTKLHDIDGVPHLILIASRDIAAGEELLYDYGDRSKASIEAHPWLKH
The data set is described as follows: Inhibition of Set8 (unknown origin) by AlphaELISA.

Data set [2] deals with T2, Histone-lysine N-methyltransferase SUV39H1 (Homo sapiens) (UniProt O43463).
T2 sequence (whole entry): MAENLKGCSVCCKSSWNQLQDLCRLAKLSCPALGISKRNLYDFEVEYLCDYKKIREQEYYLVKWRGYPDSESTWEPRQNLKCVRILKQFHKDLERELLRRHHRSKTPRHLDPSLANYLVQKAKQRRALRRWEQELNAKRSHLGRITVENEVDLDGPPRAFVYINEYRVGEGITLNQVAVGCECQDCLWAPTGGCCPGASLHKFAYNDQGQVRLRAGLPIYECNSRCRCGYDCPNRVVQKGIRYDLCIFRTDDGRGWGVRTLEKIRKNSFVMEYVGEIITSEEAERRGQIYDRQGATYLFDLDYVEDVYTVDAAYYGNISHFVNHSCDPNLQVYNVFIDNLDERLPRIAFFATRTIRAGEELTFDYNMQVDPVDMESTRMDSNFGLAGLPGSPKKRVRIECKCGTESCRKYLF
The data set is described as follows: Inhibition of Suv39h1 (unknown origin) by ELISA.

Data set [3] addresses T3, Histone-lysine N-methyltransferase SETD7 (Homo sapiens, UniProt Q8WTS6).
T3 sequence (Q8WTS6 whole entry): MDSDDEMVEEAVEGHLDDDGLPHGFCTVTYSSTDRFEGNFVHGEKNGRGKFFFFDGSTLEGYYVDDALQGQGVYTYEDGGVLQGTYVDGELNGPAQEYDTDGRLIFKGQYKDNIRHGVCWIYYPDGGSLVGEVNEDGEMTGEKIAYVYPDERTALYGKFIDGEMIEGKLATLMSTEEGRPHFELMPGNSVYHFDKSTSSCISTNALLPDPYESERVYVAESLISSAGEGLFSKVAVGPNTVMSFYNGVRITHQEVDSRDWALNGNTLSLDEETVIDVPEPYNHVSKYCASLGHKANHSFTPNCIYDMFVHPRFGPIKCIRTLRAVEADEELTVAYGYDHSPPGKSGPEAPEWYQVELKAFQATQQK
The data set is described as follows: Inhibition of recombinant Set7/9 (unknown origin) expressed in Escherichia coli BL21 (DE3) using biotinylated histone H3-derived peptide/SAM as substrate by alphaLISA.

In data set [4] the test system is MCF7. The data set can be described thus: Effect on ERalpha mRNA expression in human MCF7 cells at 4.3 to 43 uM after 48 hrs by RT-PCR analysis. It counts as functional, cell-based. The essentials: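 MCF7 cells were treated with or without compound for 48 h. Total RNA was isolated with TRIzol. ERα and GAPDH mRNA levels were measured by semiquantitative RT-PCR.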

The target of data set [5] is T4, Histone-lysine N-methyltransferase SETD7 (Homo sapiens) (UniProt Q8WTS6).
T4 sequence (whole entry): T3 sequence (Q8WTS6 whole entry)
The data set is described as follows: Inhibition of Set7/9 in human MCF7 cells assessed as reduction of ERalpha expression at 43 uM by immunoblotting analysis. The class given is cell-based. The settings on record: TDE = time-dependent effect. The method, boiled down:
(§1)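 MCF7 cells (1 × 10^5 per well) treated either with a concentration series for 48 h or with 43 μM over a time course. RIPA-sonicated lysates were immunoblotted for ERα with enhanced chemiluminescence readout.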

Data set [6] deals with MCF7. The data set is described as follows: Antitumor activity against Fucci introduced human MCF7 cells xenografted in Balb/c-nu/nu mouse at 20 mg/kg, ip qd administered as continuous dose for 8 days measured every 3 to 4 days until day 15. The class given is functional, organism-based. The essentials:
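Female Balb/C-nu/nu mice, 7 weeks old, each inoculated with about 2 × 10^7 Fucci-MCF7 cells in the mammary gland. Dosing started when tumors reached about 100 mm3, 13 days after inoculation. 20 mg/kg given ip once daily, days 1–8, in saline with 10% ethanol; a vehicle group ran alongside. Caliper tumor volume (a2b)/2 and body weight were recorded every 3 or 4 days to day 15. Six mice per group, mean ± SE.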

The test system of data set [7] is MCF7. The data set can be described thus: Antitumor activity against Fucci introduced human MCF7 cells xenografted in Balb/c-nu/nu mouse at 20 mg/kg, ip qd administered as single dose. It counts as functional, organism-based. The essentials: (§2)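 Female Balb/C-nu/nu mice, 7 weeks old, carried mammary Fucci-MCF7 xenografts (about 2 × 10^7 cells) grown to about 100 mm3. A single ip dose of 20 mg/kg in saline with 10% ethanol was given on day 1; a vehicle group ran alongside. Caliper tumor volume (a2b)/2 and body weight were recorded every 3 or 4 days to day 15. Tumor volume relative to day 1; six mice, mean ± SE.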

Data set [8] concerns the target T4, Histone-lysine N-methyltransferase SETD7 (Homo sapiens). The data set is described as follows: Inhibition of Set7/9 in human MCF7 cells assessed as suppression of beta-estradiol-induced ERE promoter activation at 14 to 43 uM preincubated for 18 hrs followed by beta-estradiol addition measured after 24 hrs by luciferase reporter gene assay. It counts as cell-based. The method, boiled down:
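MCF7 cells held in estrogen-free medium (phenol red-free RPMI, 10% charcoal-stripped FBS) for 3 days. Cells were then transfected with a 3×ERE firefly luciferase reporter plus a TK-Renilla control. Drug added 6 h later; after 18 h, ±10 nM β-estradiol for 24 h. Firefly signal normalised to Renilla, expressed as fold over unstimulated cells. Four independent assays.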

Data set [9] deals with Mus musculus. The data set is described as follows: Effect on body weight in Balb/c-nu/nu mouse xenografted with Fucci introduced human MCF7 cells at 20 mg/kg, ip qd administered as single dose. The settings on record: in vivo. The class given is ADME, organism-based. The method, boiled down: as §2
The target in data set [10] is T4, Histone-lysine N-methyltransferase SETD7 (Homo sapiens). The data set is described as follows: Inhibition of Set7/9 in human MCF7 cells assessed as ERalpha destabilization at 43 uM for 36 hrs by immunoblotting analysis in presence of proteasome inhibitor MG132. It counts as cell-based. The essentials:
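MCF7 cells treated with or without 43 μM drug for 36 h, then MG132 added for 12 h. Cells lysed by sonication in RIPA buffer with protease inhibitors. ERα read by SDS-PAGE/PVDF immunoblot with chemiluminescent detection.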

Data set [11] has the same target. The data set can be described thus: Inhibition of Set7/9 in human MCF7 cells assessed as reduction of ERalpha expression after 48 hrs by immunoblotting analysis. The class given is cell-based. The essentials: as §1

Active and inactive are the calls of the source. The rule behind the calls is not given here.

In the case of `CN1CCC(=C2c3ccccc3C=Cc3ccccc32)CC1` [CYPROHEPTADINE], the inhibition entry in data set [1], in data set [2] and in [8] was “Active” in each case. Besides, the IC50 in data set [3] is 1000 nM. Moreover, in [4], the result was inactive. Moreover, the inhibition entry was “tde” in data set [5] and “Dose-dependent effect” in data set [11]. Further, the TGI result in data set [6] and in [7] was “Active” each time. Also, the Activity entry in data set [9] is “Non-toxic”. Further, the inhibition entry in data set [10] was “inactive”.
